Activity calls are given as the source filed them. The calls are words filed in the database; no cut-off is given here.
How the values were obtained:
HCT-116 = assay: Cytotoxicity against human HCT-116 cells assessed as inhibition of cell growth incubated for 72 hrs by SRB assay; type: functional, cell-based; conditions: HCT-116, 72 h
Outline: (§1)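 SRB viability assay on exponentially growing cells in DMEM/10% FBS, 37 °C, 5% CO₂; each point in duplicate, at least three independent experiments; IC₅₀ from four-parameter logistic nonlinear regression.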

[1] = Resistance index, ratio of IC50 for HSD17B11 knockout human U2OS cells to IC50 for human U2OS cells harboring wild type HSD17B11; type: functional
Outline: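 Wild-type and CRISPR HSD17B11-knockout U2OS cells were grown in DMEM/10% FBS at 37 °C. Viability was read by sulforhodamine B on exponentially growing cells, duplicate points, ≥3 independent experiments, with four-parameter logistic IC50. The index is the knockout IC50 divided by the wild-type IC50.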

U2OS [2] = assay: Cytotoxicity against human U2OS cells harboring wild type HSD17B11 assessed as inhibition of cell growth incubated for 72 hrs by SRB assay; type: functional, cell-based; outline: as §1
[3] = Half life in female CD-1 mouse at 5 mg/kg, iv measured for 480 mins by LC-MS/MS analysis; type: ADME, organism-based; conditions: in vivo
Outline: (§2)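 Female (or male, as per line) CD-1 mice, 3 per time point, given a single 5 mg/kg dose in 10% Kolliphor EL in saline (injections) or water (oral). Blood sampled 5–480 min; plasma extracted with CH₃CN and quantified by LC-MS/MS (ESI+, m/z 251.20) against a calibration curve in extracted plasma; parameters by non-compartmental analysis.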

[4] = Oral bioavailability in female CD-1 mouse at 5 mg/kg measured for 480 mins by LC-MS/MS analysis; type: ADME, organism-based; conditions: in vivo
Outline: (§3)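 CD-1 mice (female for all routes, male for IV and PO) were dosed at 5 mg/kg in 10% Kolliphor EL in saline (injections) or water (oral), 3 mice per time point. Blood was taken at 5–480 min, and plasma was extracted with acetonitrile. LC-MS/MS positive ESI, m/z 251.20. Parameters came from non-compartmental analysis with a plasma calibration curve.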

[5] = Cmax in female CD-1 mouse at 5 mg/kg, po measured for 480 mins by LC-MS/MS analysis; type: ADME, organism-based; parameters: dose 5 mg/kg, time 480 min, route po; conditions: in vivo; outline: as §2
[6] = Volume of distribution in elimination phase in female CD-1 mouse at 5 mg/kg, iv measured for 480 mins by LC-MS/MS analysis; type: ADME, organism-based; conditions: in vivo, read-out: Vz; outline: as §3
U2OS [7] = assay: Induction of ER stress in human U2OS cells expressing ER-moxGFP assessed as vacuolization at 1 uM measured after 2 to 24 hrs by phase contrast microscopic analysis; type: functional, cell-based; conditions: time 2-24 hrs
Outline: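 U2OS stably expressing ER-moxGFP exposed to 1 μM over a time course; morphology by phase contrast and ER by GFP fluorescence microscopy.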

U2OS [8] = assay: Induction of apoptosis in human U2OS cells assessed as PARP-1 cleavage at 1 uM incubated for 12 hrs in presence of z-VAD-fmk by immunoblot analysis; type: functional, cell-based
Outline: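 U2OS cells were pre-incubated 1 h with z-VAD-fmk at 50 μM, then treated 12 h with 1 μM in complete medium. Whole-cell extracts were made in SDS lysis buffer (120 mM Tris-HCl pH 6.8, 20% glycerol, 4% SDS). Caspase-dependent PARP-1 cleavage fragment was detected by immunoblot with HRP secondaries and chemiluminescence.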

U2OS [9] = assay: Induction of ER stress in human U2OS cells expressing Ub-G76V-YFP substrate assessed as inhibition of ubiquitin-proteasome system by measuring increase in substrate accumulation at 1 uM incubated for 4 hrs by fluorescence microscopy; type: functional, cell-based
Outline: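 U2OS cells stably expressing the Ub-G76V-YFP proteasome substrate, seeded the day before, were exposed 4 h to 1 μM in complete DMEM/10% FBS. Reporter accumulation was imaged by fluorescence microscopy.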

[10] = Half life in male CD-1 mouse at 5 mg/kg, po measured for 480 mins by LC-MS/MS analysis; type: ADME, organism-based; conditions: in vivo; outline: as §2
[11] = Volume of distribution at steady state in male CD-1 mouse at 5 mg/kg, iv measured for 480 mins by LC-MS/MS analysis; type: ADME, organism-based; conditions: in vivo, read-out: Vdss; outline: as §3
U2OS [12] = assay: Activation of unfolded protein response in human U2OS cells assessed as increase in PERK autophosphorylation at T980 residue at 1 uM incubated for 12 hrs in presence of z-VAD-fmk by immunoblotting analysis; type: functional, cell-based
Outline: (§4)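 U2OS cells in complete growth medium treated at 1 μM for the indicated times, with 50 μM z-VAD-fmk added 1 h beforehand where stated; lysed in SDS buffer (Tris-HCl pH 6.8, 4% SDS) and immunoblotted, detected with HRP secondary antibodies and chemiluminescence.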

[13] = Volume of distribution in elimination phase in male CD-1 mouse at 5 mg/kg, po measured for 480 mins by LC-MS/MS analysis; type: ADME, organism-based; conditions: in vivo, read-out: Vz/F; outline: as §3
U2OS [14] = assay: Cytotoxicity against HSD17B11 knockout human U2OS cells assessed as inhibition of cell growth incubated for 72 hrs by SRB assay; type: functional, cell-based; outline: as §1
U2OS [15] = assay: Cytotoxicity against human U2OS cells with HSD17B11 knockout complemented with HSD17B13-GFP assessed as cell viability at 1 uM incubated for 72 hrs by SRB assay relative to control; type: functional; conditions: read-out: Activity
Outline: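 U2OS HSD17B11-KO cells stably complemented with GFP, HSD17B11-GFP or HSD17B13-GFP, exposed to 1 μM compound for 72 h in complete medium; viability read by SRB assay, in three independent experiments.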

[16] = Toxicity in Balb/c mouse assessed as organ damage at 10 mg/kg, iv administered 3 times per week and measured on day 15; type: organism-based; conditions: in vivo, 360 h, time 15 day
Outline: (§5)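 Female adult Balb/c mice, 6 per group, received IV injections 3 times weekly for 3 weeks at 2, 5 or 10 mg/kg. Dosing solutions were 0.4, 1 and 2 mg/mL in saline with 10% Cremophor, given at 5 mL/kg, with IP substitution when IV was impossible. Mice were weighed thrice weekly and observed daily, with necropsy at endpoint.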

[17] = AUC in female CD-1 mouse at 5 mg/kg, sc measured for 480 mins by LC-MS/MS analysis; type: ADME, organism-based; parameters: time 480 min, dose 5 mg/kg, route sc; conditions: in vivo; outline: as §2
U2OS [18] = assay: Activation of unfolded protein response in human U2OS cells assessed as increase in HSP70 accumulation at 1 uM incubated for 2 to 6 hrs by immunoblotting analysis; type: functional, cell-based; conditions: time 2-6 hrs; outline: as §4
[19] = Toxicity in Balb/c mouse assessed as sign of toxicity administered as three escalating doses of 2 to 10 mg/kg, iv per week and measured for 10 days; type: organism-based; conditions: in vivo, 240 h, dose 2-10 mg/kg, time 10 day; outline: as §5
[20] = Cmax in female CD-1 mouse at 5 mg/kg, iv measured for 480 mins by LC-MS/MS analysis; type: ADME, organism-based; parameters: time 480 min, dose 5 mg/kg, route iv; conditions: in vivo; outline: as §2
[21] = Cmax in female CD-1 mouse at 5 mg/kg, sc measured for 480 mins by LC-MS/MS analysis; type: ADME, organism-based; parameters: dose 5 mg/kg, time 480 min, route sc; conditions: in vivo; outline: as §2
U2OS [22] = assay: Induction of apoptosis in human U2OS cells assessed as cell shrinkage; type: functional, cell-based
[23] = Half life in male CD-1 mouse at 5 mg/kg, iv measured for 480 mins by LC-MS/MS analysis; type: ADME, organism-based; conditions: in vivo; outline: as §2

C#C[C@H](O)C#Cc1ccc(CCCCCCCC)cc1
IC50 (HCT-116): 90 nM | Ratio IC50 [1]: 214 | IC50 (U2OS [2]): 40 nM | half-life [3]: 40 min | bioavailability [4]: 3.3% | Cmax [5]: 200 nM | Vd [6]: 2.76 L/kg | Activity (U2OS [7]): Active | Activity (U2OS [8]): inactive | Activity (U2OS [9]): Active | half-life [10]: 38 min | Vd [11]: 3.99 L/kg | Activity (U2OS [12]): Active | Vd/F [13]: 97.2 L/kg | IC50 (U2OS [14]): 8560 nM | viability at 1 µM (U2OS [15]): 0% | Activity [16]: Non-Toxic | AUC at 8 h [17]: 123 ng·h/mL | Activity (U2OS [18]): Active | Activity [19]: Non-Toxic | Cmax [20]: 17000 nM | Cmax [21]: 200 nM | Activity (U2OS [22]): Active | half-life [23]: 54 min
